Measured values taken from ChEMBL document CHEMBL2029233, “Des-acyl ghrelin fragments and analogues promote survival of pancreatic β-cells and human pancreatic islets and prevent diabetes in streptozotocin-treated rats” (2012).
Calls of active or inactive are those of the source. The rule behind the calls is not given here. Peptide text beside a SMILES is read from it.

Tests used:
HIT-T15 [1] = experiment: Cytoprotective activity in hamster HIT-T15 cells assessed as inhibition of serum starvation-induced cell death at 1 to 100 nM after 24 hrs by MTT assay relative to control; format: functional, cell-based; details: Mesocricetus auratus
Procedure, shortened: (§1)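 Viability by MTT in HIT-T15 cells seeded at 5×10^3/well, serum-starved 24 h, then 24 h more in serum-free medium with peptide (1–100 nM). MTT 1 mg/mL ~1 h, DMSO solubilization, absorbance 570 nm. Expressed as percent of serum-free control. Mean ± SE, ≥3 experiments in quadruplicate.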

Pancreatic islet [2] = experiment: Cytoprotective activity in human pancreatic islet cells assessed as inhibition of serum starvation-induced cell death at 100 nM after 24 hrs by MTT assay relative to control; format: functional
Procedure, shortened: (§2)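 Human donor islets (purity >70%, 25/well) serum-starved 24 h, then 24 h serum-free with peptide (1–100 nM), alone or with IFN-γ 100 ng/mL, TNF-α 200 ng/mL, IL-1β 10 ng/mL. MTT 1 mg/mL ~1 h, DMSO, A570. Percent of serum-free or cytokine control. ≥3 experiments in quadruplicate.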

HIT-T15 [3] = experiment: Cytoprotective activity in hamster HIT-T15 cells assessed as inhibition of IFN-gamma/TNFalpha/IL1beta-induced cell death at 1 to 100 nM after 24 hrs by MTT assay relative to control; format: functional, cell-based; details: Mesocricetus auratus
Procedure, shortened: (§3)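 HIT-T15 cells (5×10^3/well) serum-starved 24 h, then 24 h serum-free with IFN-γ 100 ng/mL, TNF-α 200 ng/mL, IL-1β 10 ng/mL plus peptide (1–100 nM). MTT 1 mg/mL ~1 h, formazan dissolved in DMSO, A570. Reported as percent of cytokine control. Mean ± SE of ≥3 experiments in quadruplicate.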

Pancreatic islet [4] = experiment: Cytoprotective activity in human pancreatic islet cells assessed as inhibition of IFN-gamma/TNFalpha/IL1beta-induced cell death at 10 nM after 24 hrs by MTT assay relative to control; format: functional; procedure, shortened: as §2
Pancreatic islet [5] = experiment: Cytoprotective activity in human pancreatic islet cells assessed as inhibition of IFN-gamma/TNFalpha/IL1beta-induced cell death at 100 nM after 24 hrs by MTT assay relative to control; format: functional; procedure, shortened: as §2
Pancreatic islet [6] = experiment: Cytoprotective activity in human pancreatic islet cells assessed as inhibition of serum starvation-induced cell death at 10 nM after 24 hrs by MTT assay relative to control; format: functional; procedure, shortened: as §2
Pancreatic islet [7] = experiment: Cytoprotective activity in human pancreatic islet cells assessed as inhibition of serum starvation-induced cell death at 1 nM after 24 hrs by MTT assay relative to control; format: functional; procedure, shortened: as §2
Pancreatic islet [8] = experiment: Cytoprotective activity in human pancreatic islet cells assessed as inhibition of IFN-gamma/TNFalpha/IL1beta-induced cell death at 1 nM after 24 hrs by MTT assay relative to control; format: functional; procedure, shortened: as §2
HIT-T15 [9] = experiment: Cytoprotective activity in hamster HIT-T15 cells assessed as inhibition of IFN-gamma/TNFalpha/IL1beta-induced cell death at 10 to 100 nM after 24 hrs by MTT assay relative to control; format: functional, cell-based; details: Mesocricetus auratus; procedure, shortened: as §3
HIT-T15 [10] = experiment: Antiapoptotic activity in hamster HIT-T15 cells assessed as reduction in IFN-gamma/TNFalpha/IL1beta-induced apoptosis at 1 nM after 24 hrs by Hoechst staining relative to control; format: functional, cell-based; details: Mesocricetus auratus
Procedure, shortened: (§4)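 HIT-T15 cells serum-starved 24 h, then 24 h in serum-free medium with IFN-γ 100 ng/mL, TNF-α 200 ng/mL, IL-1β 10 ng/mL plus peptide. Cells pooled with floating cells, formaldehyde-fixed, ethanol-stored, stained with 10 μg/mL Hoechst 33258. Condensed/fragmented nuclei counted, 500 nuclei in duplicate, n = 3. Reported as percent apoptotic cells.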

Pancreatic islet [11] = experiment: Cytoprotective activity in human pancreatic islet cells assessed as inhibition of IFN-gamma/TNFalpha/IL1beta-induced cell death at 100 nM after 72 hrs by MTT assay relative to control; format: functional
Procedure, shortened: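 Human donor islets (>70% purity, 25/well) held 72 h in serum-free medium with peptide, alone or with IFN-γ/TNF-α/IL-1β at 5 ng/mL each. Viability by MTT (1 mg/mL ~1 h, DMSO, 570 nm). Mean ± SE of ≥3 experiments in quadruplicate.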

HIT-T15 [12] = experiment: Antiapoptotic activity in hamster HIT-T15 cells assessed as reduction in IFN-gamma/TNFalpha/IL1beta-induced apoptosis at 100 nM after 24 hrs by Hoechst staining relative to control; format: functional, cell-based; details: Mesocricetus auratus; procedure, shortened: as §4
HIT-T15 [13] = experiment: Antiapoptotic activity in hamster HIT-T15 cells assessed as reduction in IFN-gamma/TNFalpha/IL1beta-induced apoptosis at 10 nM after 24 hrs by Hoechst staining relative to control; format: functional, cell-based; details: Mesocricetus auratus; procedure, shortened: as §4
EPC [14] = experiment: Cytoprotective activity in human EPC assessed as decrease in H2O2-induced senescence associated beta-galactosidase positive cells at 10 uM after 24 hrs; format: functional
Procedure, shortened: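 EPCs given test peptides (1 μM or 10 μM) with or without H₂O₂ for 24 h. Cells then fixed in 2% paraformaldehyde for 3 min and stained 24 h at 37 °C with X-gal solution. SA-β-gal-positive cells counted out of 100 at 20× by three investigators.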

HIT-T15 [15] = experiment: Cytoprotective activity in hamster HIT-T15 cells assessed as inhibition of serum starvation-induced cell death after 24 hrs by MTT assay relative to control; format: functional, cell-based; details: Mesocricetus auratus; procedure, shortened: as §1
[16] = target: Ras-related C3 botulinum toxin substrate 1 (Homo sapiens) (UniProt P63000); experiment: Inhibition of Rac1 activation
HIT-T15 [17] = experiment: Cytoprotective activity in hamster HIT-T15 cells assessed as inhibition of IFN-gamma/TNFalpha/IL1beta-induced cell death after 24 hrs by MTT assay relative to control; format: functional, cell-based; details: Mesocricetus auratus; procedure, shortened: as §3
EPC [18] = experiment: Cytoprotective activity in human EPC assessed as decrease in H2O2-induced ROS production after 2 hrs by DCF-DA flow cytometry assay; format: functional
Procedure, shortened: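 Human EPCs from peripheral blood mononuclear cells, cultured 21 days on collagen I in EGM-2. ROS measured by flow cytometry using DCF-DA (0.5 μM final) after 2 h of treatment. H₂O₂ 150 μM as positive control.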

| Compound | Activity (HIT-T15 [1]) | Activity (Pancreatic islet [2]) | Activity (HIT-T15 [3]) | Activity (Pancreatic islet [4]) | Activity (Pancreatic islet [5]) | Activity (Pancreatic islet [6]) | Activity (Pancreatic islet [7]) | Activity (Pancreatic islet [8]) | Activity (HIT-T15 [9]) | Activity (HIT-T15 [10]) | Activity (HIT-T15 [12]) | Activity (HIT-T15 [13]) | other results |
| --- | --- | --- | --- | --- | --- | --- | --- | --- | --- | --- | --- | --- | --- |
| H-GSSFLSPEHQRVQQRKES-NH2 | Active | inactive | Active | Active | inactive | Active | Active | Active |  |  |  |  |  |
| H-ESKKPPAKLQPR-OH | inactive | inactive | inactive | inactive | inactive | inactive | inactive | inactive |  |  |  |  |  |
| CC(C)[C@H](NC(=O)[C@H](CCCNC(=N)N)NC(=O)[C@H](CCC(N)=O)NC(=O)[C@@H](N)Cc1cnc[nH]1)C(N)=O (H-HQRV-NH2) |  |  |  |  |  |  |  |  | Active |  |  |  |  |
| H-QQVRQHEPSLFSSG-OH |  | inactive | inactive |  | inactive |  |  |  |  | inactive | inactive | inactive | Activity (Pancreatic islet [11]): inactive |
| H-EHQRV-NH2 |  |  |  |  |  |  |  |  | Active | inactive | Active | inactive |  |
| CC(C)[C@@H]1NC(=O)[C@H](CCCNC(=N)N)NC(=O)[C@H](CCC(N)=O)NC(=O)[C@H](Cc2cnc[nH]2)NC(=O)[C@H](CCC(=O)O)NC(=O)[C@@H]2CCCN2C(=O)[C@H](CO)NC(=O)[C@H](CCC(N)=O)NC1=O (cyclo(EHQRVQSP)) |  |  |  |  |  |  |  |  |  |  |  |  | Activity (EPC [14]): Active; Activity (HIT-T15 [15]): Dose-dependent effect; inhibition [16]: Active; Activity (HIT-T15 [17]): Dose-dependent effect; Activity (EPC [18]): Active |
